By ΔTm is commonly meant the shift of the melting midpoint relative to a reference. As usually defined, the GI50 is the concentration at which growth is held to half of that of the control. By TGI is commonly meant the concentration at which net growth stops. Read a low TGI as more potent growth arrest.

Structures are written as SMILES.

Data on two compounds can be found in ChEMBL document CHEMBL1799996, “Novel C8-linked pyrrolobenzodiazepine (PBD)-heterocycle conjugates that recognize DNA sequences containing an inverted CCAAT box” (2011).

The subject of experiment [1] is Nucleic Acid. As to the kind of experiment: Binding affinity to calf thymus DNA assessed as change in melting temperature at 5 uM at pH 7 after 4 hrs by thermal denaturation assay. It counts as nucleic-acid assay. The settings on record: Bos taurus.
For experiment [2], the system named is Nucleic Acid. Nature of the experiment: Binding affinity to calf thymus DNA assessed as change in melting temperature at 5 uM at pH 7 after 18 hrs by thermal denaturation assay. It counts as nucleic-acid assay. To be noted: Bos taurus.
For experiment [3], the system named is Nucleic Acid. Nature of the experiment: Binding affinity to ICB1 site of human topoisomerase 2alpha promoter after 17 hrs by DNase 1 footprinting assay. It counts as nucleic-acid assay. An outline of the steps:
(§1)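 Reported value is the lowest conjugate concentration that gives a measurable footprint at the respective inverted CCAAT site.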

Experiment [4] has as its system Nucleic Acid. Nature of the experiment: Binding affinity to ICB2 site of human topoisomerase 2alpha promoter after 17 hrs by DNase 1 footprinting assay. It counts as nucleic-acid assay. Summed up:
as §1

Experiment [5] can be described thus: Cytotoxicity against human NCI60 cells. It counts as functional. An outline of the steps: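 NCI 60-cell-line panel. GI50, TGI and LC50 (50% growth inhibition, total growth inhibition and 50% lethality) are given as the mean across all 60 lines.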

Turning to `COC(=O)c1cc(NC(=O)c2cc(NC(=O)CCCOc3cc4c(cc3OC)C(=O)N3CCC[C@H]3C=N4)cn2C)cn1C`, the ΔTm in experiment [1] worked out at 14.5 °C. Moreover, the ΔTm in experiment [2] was 15.1 °C. The compound also returned an Activity in experiment [3] of 1 µM. The compound further displayed an Activity in experiment [4] of 1 µM. In experiment [5], this compound displayed a GI50 of 0.011 µM, an LC50 (50% lethal concentration) of 10 µM and a TGI of 0.12 µM.
`COC(=O)CCCOc1cc2c(cc1OC)C(=O)N1CCC[C@H]1C=N2`: the ΔTm in experiment [1] is 0.3 °C. Besides, the ΔTm in experiment [2] was 0.4 °C. In experiment [5], this compound registered a GI50 of 1.74 µM, an LC50 (50% lethal concentration) of 46.8 µM and a TGI of 11.8 µM.
